# Experimental data from publication PMC12139872 (bioRxiv, 2025).
# Assays:
# [1] = test system: MOLM-13; experiment: Cytotoxicity of antioxidants; format: cell-based; conditions: 72-hour treatment
# Procedure, shortened: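 Each antioxidant (GSH, GSSG, tocopherol, ascorbate) was dissolved in sterile water and applied alone to MOLM-13 cells.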
# [2] = biological target: T1, human glutathione reductase (GSR) (Homo sapiens, UniProt P00390); experiment: Differential scanning fluorometry; format: binding; conditions: 5 μM GSR, 20 μM compound
# T1 sequence (P00390 44-522): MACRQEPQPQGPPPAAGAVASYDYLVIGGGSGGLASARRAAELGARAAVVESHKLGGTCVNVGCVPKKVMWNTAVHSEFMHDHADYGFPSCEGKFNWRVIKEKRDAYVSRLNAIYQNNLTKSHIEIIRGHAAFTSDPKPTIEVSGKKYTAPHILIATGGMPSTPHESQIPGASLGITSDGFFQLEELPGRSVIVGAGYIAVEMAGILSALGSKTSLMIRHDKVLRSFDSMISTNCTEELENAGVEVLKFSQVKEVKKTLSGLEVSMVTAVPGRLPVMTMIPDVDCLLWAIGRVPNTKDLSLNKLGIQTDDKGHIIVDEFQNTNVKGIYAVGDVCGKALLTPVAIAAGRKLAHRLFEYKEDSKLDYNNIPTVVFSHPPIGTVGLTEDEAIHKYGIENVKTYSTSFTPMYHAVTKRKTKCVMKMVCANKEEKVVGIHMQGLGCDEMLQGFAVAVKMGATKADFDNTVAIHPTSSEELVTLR
# Procedure, shortened: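 Human GSR (5 µM final), compound (20 µM final) and 5X SYPRO Orange were combined in 20 mM HEPES pH 7.4, 100 mM NaCl, 1% DMSO. Controls: no protein, compound fluorescence, plate autofluorescence, plus 2-AAPA as positive control. Plates were heated from 25 to 95 °C at 1-min steps with FRET-channel readout. Tm was taken from the dRFU derivative, and significance was tested by Student's t-test.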
Molecule,concentrations at which antioxidant is toxic to MOLM-13 [1],toxicity of exogenously supplemented antioxidant to MOLM-13 (in words) [1],also measured
O=C1O[C@H]([C@@H](O)CO)C(O)=C1O [ascorbate],> 15.63 µM,–,–
"CC(=O)NC(CSC(=S)Nc1ccc(NC(=S)SCC(NC(C)=O)C(=O)O)cc1)C(=O)O (centres unmarked) [Compound 2-AAPA, 2-AAPA]",–,–,change in melting temperature (Tm) of GSR [2]: significantly changed the melting temperature
oxidized glutathione [GSSG],–,not toxic,–
"N[C@@H](CCC(=O)N[C@@H](CS)C(=O)NCC(=O)O)C(=O)O [GSH, reduced glutathione]",–,not toxic,–
Cc1c(C)c2c(c(C)c1O)CC[C@@](C)(CCC[C@H](C)CCC[C@H](C)CCCC(C)C)O2 [tocopherol],higher than 62.5 μM,–,–
